For assay [1], the species on record is Capra hircus. Nature of the assay: Inhibition of goat brain tubulin polymerization at 5 uM incubated for 20 mins prior to GTP addition measured for 30 mins by 90 degree light scattering-based fluorescence spectrophotometric method. The method in brief: (§1)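 Goat brain tubulin (10 μM) was preincubated with compound (5 μM; or 1, 5, 7, 10 μM) in 1 M monosodium glutamate, 3 mM MgCl2, 1 mM EGTA, 25 mM Pipes pH 6.8 on ice for 20 min. GTP (1 mM) was then added and assembly followed by 90° light scattering at 400 nm for 30 min at 37 °C. Experiment run twice.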

Assay [2] concerns HeLa. Nature of the assay: Cytotoxicity against human HeLa cells after 24 to 48 hrs by trypan blue assay. Format: functional, cell-based. The essentials:
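Cells were seeded at 1 × 10^5 cells/mL, grown 24 h at 37 °C in 5% CO2, then given vehicle (0.1% DMSO) or 1–80 nM for a further 24 or 48 h. Attached plus floating cells were counted after trypan blue staining. Percent inhibition was plotted against concentration to give IC50. Average of three independent experiments.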

The subject of assay [3] is HeLa. Description: Antiproliferative activity against human HeLa cells assessed as median dose after 24 hrs. Format: functional. The essentials:
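HeLa cells treated for 24 h with each agent alone and in combinations. The median dose (Dm) was taken from the median dose plot, and combination index was computed as CI = (D)1/(Dx)1 + (D)2/(Dx)2.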

The nature of assay [4]: Inhibition of goat brain tubulin polymerization incubated for 20 mins prior to GTP addition measured for 30 mins by 90 degree light scattering-based fluorescence spectrophotometric method. Also on record: species or system Capra hircus. The method in brief: as §1
For assay [5], the species on record is Capra hircus. To be noted: 3 uM.
Assay [6] relates to HeLa. Description: Induction of apoptosis in human HeLa cells assessed as apoptotic cells at 700 nM after 24 hrs by annexin V-FITC/propidium iodide staining-based FACS analysis. Format: functional. The essentials: (§2)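 HeLa cells were exposed for 10 or 24 h, then stained with annexin V and propidium iodide using an apoptosis kit. Apoptotic cells were quantified by FACS. Compounds were dissolved in DMSO.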
In general terms: In flow cytometry, cells or beads pass a laser one at a time.

Assay [7] has as its system HeLa. Description: Induction of apoptosis in human HeLa cells assessed as apoptotic cells at 700 nM after 10 hrs by annexin V-FITC/propidium iodide staining-based FACS analysis. Format: functional. The essentials: as §2
Assay [8] relates to HeLa. Description: Inhibition of mitosis in human HeLa cells assessed as mitotic index at 300 nM after 48 hrs by Hoechst 33258 DNA staining assay (reference value: 4 +/- 0.2 %). Also on record: scale not given: the % may be the effect or the level left. Format: functional. The essentials:
(§3)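 HeLa cells were treated for 24 or 48 h with compound or vehicle (0.1% DMSO). DNA was stained with Hoechst 33258 and mitotic cells were counted to give the mitotic index.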

Assay [9] deals with HeLa. Description: Inhibition of mitosis in human HeLa cells assessed as mitotic index at 200 nM after 48 hrs by Hoechst 33258 DNA staining assay (reference value: 4 +/- 0.2 %). Format: functional. Details: scale not given: the % may be the effect or the level left. The method in brief:
as §3

In assay [10] the test system is HeLa. Description: Inhibition of mitosis in human HeLa cells assessed as mitotic index at 100 nM after 48 hrs by Hoechst 33258 DNA staining assay (reference value: 4 +/- 0.2 %). Format: functional. Details: scale not given: the % may be the effect or the level left. The method in brief: as §3
Assay [11] concerns HeLa. Description: Inhibition of mitosis in human HeLa cells assessed as mitotic index at 300 nM after 24 hrs by Hoechst 33258 DNA staining assay (reference value: 4 +/- 0.3 %). Details: scale not given: the % may be the effect or the level left. Format: functional. The method in brief:
as §3

The subject of assay [12] is HeLa. Nature of the assay: Inhibition of mitosis in human HeLa cells assessed as mitotic index at 200 nM after 24 hrs by Hoechst 33258 DNA staining assay (reference value: 4 +/- 0.3 %). Also on record: scale not given: the % may be the effect or the level left. The assay is classed as functional. The method in brief:
as §3

The subject of assay [13] is HeLa. Description: Inhibition of mitosis in human HeLa cells assessed as mitotic index at 100 nM after 24 hrs by Hoechst 33258 DNA staining assay (reference value: 4 +/- 0.3 %). The assay is classed as functional. Also on record: scale not given: the % may be the effect or the level left. The method in brief:
as §3

In assay [14] the test system is HeLa. Nature of the assay: Inhibition of mitosis in human HeLa cells after 24 hrs by Hoechst 33258 DNA staining assay. Format: functional, cell-based. The method in brief: as §3
The subject of assay [15] is SK-N-SH. Description: Cytotoxicity against human SK-N-SH cells assessed as cell death at 50 uM after 72 hrs by MTT assay. The assay is classed as functional. For orientation: Formazan colour is commonly taken as a measure of viable cells.
In assay [16] the test system is SK-N-SH. Description: Cytotoxicity against human SK-N-SH cells assessed as cell death at 80 uM after 72 hrs by MTT assay. Format: functional.

pIC50: −log10 of the molar value. Where a SMILES comes first, the peptide text is derived from it. [ ]: non-standard residue; d: D form. The star is where a group is joined. X1 = COC1=CC(=O)N(C(=O)[C@@H](O*)C(C)C)[C@H]1Cc1ccccc1; NMe2Val = CC(C)[C@@H](C(=O)*)N(C)C; NMeV = CN[C@H](C(=O)O)C(C)C

Regarding `CC[C@H](C)[C@@H](/C=C/C(=O)NC[C@H]1O[C@@H](C(=O)N[C@@H](Cc2ccccc2)C2=NCCS2)[C@@H](OC)[C@@H]1OC)N(C)C(=O)[C@@H](NC(=O)[C@H](C(C)C)N(C)C)C(C)C`, the inhibition in the assay filed under Capra hircus [1] was 21%. Further, the negative-log IC50 (pIC50) in the assay on HeLa [2] is 8.06.

As for `CC[C@H](C)[C@@H]([C@H](CC(=O)NC[C@H]1O[C@H](C(=O)N[C@@H](Cc2ccccc2)c2nccs2)[C@@H](OC)[C@@H]1OC)OC)N(C)C(=O)[C@@H](NC(=O)[C@@H](NC)C(C)C)C(C)C`, the inhibition in the assay listed under Capra hircus [1] stood at 10%. The pIC50 with HeLa [2] was 8.00.

Turning to `COc1cc2c(c(OC)c1OC)-c1ccc(OC)c(=O)cc1[C@@H](NC(C)=O)CC2` [COLCHICINE], in the assay on HeLa [3], the Activity came to 17.8 nM.

For `CC[C@H](C)[C@@H]([C@@H](CC(=O)NC[C@H]1O[C@@H](C(=O)NCCc2ccccc2)[C@@H](OC)[C@@H]1OC)OC)N(C)C(=O)[C@@H](NC(=O)[C@@H](NC)C(C)C)C(C)C`, the pIC50 in the assay on HeLa [2] was 7.82.

In the assay on HeLa [2], `CC[C@H](C)[C@@H]([C@H](O)CC(=O)NC[C@H]1O[C@@H](C(=O)NCc2ccccc2)[C@@H](OC)[C@@H]1OC)N(C)C(=O)[C@@H](NC(=O)[C@@H](NC)C(C)C)C(C)C` gave a pIC50 of 7.80.

Take `CC[C@]1(O)C[C@@H]2CN(CCc3c([nH]c4ccccc34)[C@@](C(=O)OC)(c3cc4c(cc3OC)N(C)[C@H]3[C@@](O)(C(=O)OC)[C@H](OC(C)=O)[C@]5(CC)C=CCN6CC[C@]43[C@@H]65)C2)C1` [VINBLASTINE]: the Activity in the assay on HeLa [3] is 2.3 nM. In assay [4], the pIC50 is 5.82. Further, the inhibition in the assay filed under Capra hircus [5] is 50%.

For the molecule `COC1=CC(=O)N(C(=O)[C@@H](OC(=O)[C@@H]2CCCN2C(=O)[C@@H]2CCCN2C(=O)[C@H](C(C)C)N(C)C(=O)[C@@H](NC(=O)[C@H](C(C)C)N(C)C)C(C)C)C(C)C)[C@H]1Cc1ccccc1` [DOLASTATIN 15] (NMe2Val-V[NMeV]PP-X1), in [4], the pIC50 is 4.64.

Consider `COC(=O)Nc1nc2cc(C(=O)c3cccs3)ccc2[nH]1` [NOCODAZOLE], for which the Activity in the assay on HeLa [6] was 50.5%; with HeLa [7] it was 14.7%; with HeLa [8] it was 11%; in the assay with HeLa [9] it was 13%; in the assay with HeLa [10] it was 14%; in the assay on HeLa [11], 36%. The Activity in the assay on HeLa [12] is 28%; with HeLa [13], 22%. Moreover, in the assay with HeLa [14], the inhibition entry is “Dose-dependent effect”. The pIC50 in the assay on HeLa [2] is 6.75.

As for `CC[C@]12C=CCN3CC[C@@]4(c5cc([C@@]6(C(=O)OC)C[C@@H]7C[C@@H](C(C)(F)F)CN(Cc8c6[nH]c6ccccc86)C7)c(OC)cc5N(C)[C@H]4[C@@](O)(C(=O)OC)[C@@H]1OC(C)=O)[C@@H]32` [VINFLUNINE], the results for the Activity with SK-N-SH [15] and in the assay on SK-N-SH [16] were 50% and 70%, respectively.

With `CC[C@H](C)[C@@H]([C@H](CC(=O)NC[C@H]1O[C@H](C(=O)N[C@@H](Cc2ccccc2)c2nccs2)[C@@H](OC)[C@@H]1OC)OC)N(C)C(=O)[C@@H](NC(=O)[C@H](C(C)C)N(C)C)C(C)C`, the negative-log IC50 (pIC50) with HeLa [2] is 7.80.

In assay [4], `CC[C@H](C)[C@@H]([C@@H](CC(=O)N1CCC[C@H]1[C@H](OC)[C@@H](C)C(=O)N[C@@H](Cc1ccccc1)c1nccs1)OC)N(C)C(=O)[C@@H](NC(=O)[C@H](C(C)C)N(C)C)C(C)C` [DOLASTATIN-10] had a pIC50 of 5.92.

In the case of `CO[C@@H](/C(C)=C/C=C/C(C)=C/c1coc(C)n1)[C@@H](C)[C@@H]1C[C@H](O)[C@@]2(C)O[C@@H]2/C=C/[C@@H](C)[C@H]2C[C@H](CC(=O)O2)C[C@@H]2O[C@H]2C(=O)O1` [RHIZOXIN], the pIC50 in [4] is 5.17.

`CC[C@H](C)[C@@H]([C@H](O)CC(=O)NC[C@H]1O[C@H](C(=O)NCc2ccccc2)[C@@H](OC)[C@@H]1OC)N(C)C(=O)[C@@H](NC(=O)[C@@H](NC)C(C)C)C(C)C` had a pIC50 in the assay with HeLa [2] of 7.92.

In the case of `CC[C@H](C)[C@@H](/C=C/C(=O)NC[C@H]1O[C@@H](C(=O)N[C@@H](Cc2ccccc2)C2=NCCS2)[C@@H](OC)[C@@H]1OC)N(C)C(=O)[C@@H](NC(=O)[C@@H](NC)C(C)C)C(C)C`, the inhibition in the assay filed under Capra hircus [1] was 19%. In the assay with HeLa [2], the pIC50 is 8.06.

One may read the inhibition as how much of the control response was suppressed. A word on the pIC50: it is the IC50 on a negative log10 scale, so that one unit is a factor of ten.

The values above are taken from ChEMBL document CHEMBL2331364, “A synthetic dolastatin 10 analogue suppresses microtubule dynamics, inhibits cell proliferation, and induces apoptotic cell death” (J Med Chem, 2013).
